We go through 29 compounds from ChEMBL document CHEMBL3596118, “Synthesis and antiproliferative activity of imidazo[1,2-a]pyrimidine Mannich bases” (2015).

Where only a bound is given, the exact number is not on record here.

What all share (type): functional
The test system of one assay is A549. As to the kind of experiment: Growth inhibition of human A549 cells after 48 hrs by SRB assay. Conditions: A549, 48 h. In short, it runs like this: (§1)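 Cells grown in DMEM with 10% FBS, 5% CO2, 37 0C; seeded at densities set by doubling time, incubated 24 hrs, then exposed continuously 48 hrs to 0.01, 0.1, 1, 10, 100 µM; DMSO-treated cells as negative control. Fixed with cold 10% TCA (4 0C, 1 hr), stained 0.057% SRB 30 min, dye dissolved in 10 mM Tris, OD 510 nm; GI50 from [(Ti-Tz)/(C-Tz)]x100 = 50.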
In general terms: In SRB staining, fixed cells bind dye roughly in proportion to their protein.

Assay [1] can be described thus: Growth inhibition of human PANC1 cells after 48 hrs by SRB assay. Conditions: PANC-1, 48 h. In outline:
as §1

For a further assay, the system named is MDA-MB-231. Nature of the assay: Growth inhibition of human MDA-MB-231 cells after 48 hrs by SRB assay. Conditions: MDA-MB-231, 48 h. In outline: as §1
The subject of a further assay is HeLa. As to the kind of experiment: Growth inhibition of human HeLa cells after 48 hrs by SRB assay. In outline:
as §1

In general, GI50 refers to the concentration giving 50% growth inhibition. A higher GI50 goes with lower sensitivity of the cells. Turning to `c1ccc(-c2nc3ncccn3c2CN2CCOCC2)cc1`, the GI50 with A549 came to 210 nM; in assay [1], 770 nM; with MDA-MB-231, 1410 nM; with HeLa, 1670 nM.
Regarding `Cc1ccn2c(CN3CCCCC3)c(-c3ccccc3)nc2n1`, the GI50 is 4040 nM in the assay with A549, 20 nM in assay [1], 30 nM in the assay on MDA-MB-231 and 1710 nM in the assay with HeLa.
Regarding `Oc1ccc(-c2nc3ncccn3c2CN2CCCCC2)cc1`, the GI50 in the assay on A549 was 6890 nM; in assay [1], 200 nM; with MDA-MB-231 it was 7230 nM; with HeLa, 4030 nM.
For `Cc1ccn2c(CN3CCCC3)c(-c3ccc(O)cc3)nc2n1`, the concentration for 50% growth inhibition (GI50) with A549 worked out at 2480 nM; in assay [1], 7280 nM; in the assay with MDA-MB-231, 1200 nM; with HeLa, 4760 nM.
For the compound `c1ccc(-c2nc3ncccn3c2CN2CCCC2)cc1`, the GI50 in the assay on A549 was found to be 50 nM; in assay [1], 60 nM; in the assay on MDA-MB-231, 70 nM; in the assay with HeLa, 70 nM.
`c1ccc(-c2nc3ncccn3c2CN2CCCCC2)cc1`: the GI50 stood at 260 nM with A549, 1310 nM in assay [1], 30 nM with MDA-MB-231 and 2280 nM in the assay on HeLa.
With `CC(C)(C)c1nc2ncccn2c1CN1CCCCC1`, the GI50 in the assay with A549 amounted to 330 nM; in assay [1], 4510 nM; in the assay with MDA-MB-231, 1490 nM; in the assay on HeLa, 30 nM.
With `CN(Cc1c(-c2ccccc2)nc2ncccn12)c1ccccc1`, the GI50 with A549 turned out to be 5190 nM; in assay [1] it was 5760 nM; with MDA-MB-231 it was 320 nM; in the assay with HeLa, 3120 nM.
For `Cc1ccn2c(CN3CCCCC3)c(C(C)(C)C)nc2n1` the same measures were 7390 nM, 960 nM, 350 nM and 450 nM.
Turning to `Cc1ccn2c(CN3CCOCC3)c(-c3ccccc3)nc2n1`, the GI50 with A549 was 1090 nM; in assay [1], 1830 nM; with MDA-MB-231 it was 1430 nM; in the assay on HeLa it was 850 nM.
`Cc1ccn2c(CN3CCOCC3)c(-c3ccc(Cl)cc3)nc2n1`: the GI50 in the assay on A549 was 2570 nM; in assay [1], 1170 nM; in the assay with MDA-MB-231, 320 nM; in the assay on HeLa, 160 nM.
In the case of `Cc1ccn2c(CN3CCCC3)c(-c3ccccc3)nc2n1`, the concentration for 50% growth inhibition (GI50) in the assay on A549 turned out to be 4150 nM; in assay [1], 150 nM; in the assay with MDA-MB-231, 4830 nM; in the assay on HeLa, 180 nM.
The corresponding values for `c1csc(-c2nc3ncccn3c2CN2CCCC2)c1` are 180 nM, 680 nM, 200 nM and 240 nM.
On to `c1ccc(-c2nc3ncccn3c2CN2CCNCC2)cc1`, for which the GI50 in assay [1] was 9400 nM; in the assay with MDA-MB-231, 26700 nM; in the assay on HeLa it was 720 nM.
The corresponding values for `CN1CCN(Cc2c(-c3ccccc3)nc3ncccn23)CC1` are 350 nM, under 10 nM and 930 nM.
For `Cc1ccc(S(=O)(=O)N2CCN(Cc3c(-c4ccccc4)nc4ncccn34)CC2)cc1`, the 50% growth inhibitory concentration (GI50) in assay [1] amounted to 110 nM; in the assay on MDA-MB-231, 12900 nM; with HeLa, 4500 nM.
For `c1ccc(-c2nc3ncccn3c2CN2CCN(Cc3c(-c4ccccc4)nc4ncccn34)CC2)cc1` the same measures were 140 nM, 270 nM and 3240 nM.
Turning to `Cc1ccc(-c2nc3ncccn3c2CN2CCN(Cc3c(-c4ccc(C)cc4)nc4ncccn34)CC2)cc1`, the figures for the GI50 (in assay [1]; in the assay with MDA-MB-231; with HeLa) were 380 nM, 2300 nM and 2800 nM, respectively.
As for `Clc1ccc(-c2nc3ncccn3c2CN2CCN(Cc3c(-c4ccc(Cl)cc4)nc4ncccn34)CC2)cc1`, the GI50 in assay [1] amounted to 240 nM; in the assay on MDA-MB-231, 4700 nM; with HeLa, 25600 nM.
Turning to `CC(C)(C)c1nc2ncccn2c1CN1CCN(Cc2c(C(C)(C)C)nc3ncccn23)CC1`, the concentration for 50% growth inhibition (GI50) stood at 3900 nM in assay [1], 1100 nM in the assay on MDA-MB-231 and 2400 nM in the assay on HeLa.
For the compound `Cc1ccn2c(CN3CCN(Cc4c(-c5ccccc5)nc5nc(C)ccn45)CC3)c(-c3ccccc3)nc2n1`, the GI50 in assay [1] stood at 600 nM; in the assay with MDA-MB-231 it was 15900 nM; with HeLa, 12700 nM.
The corresponding values for `Cc1ccn2c(CN3CCN(Cc4c(C(C)(C)C)nc5nc(C)ccn45)CC3)c(C(C)(C)C)nc2n1` are 1400 nM, 25700 nM and 14500 nM.
For the compound `c1ccc2cc(-c3nc4ncccn4c3CN3CCN(Cc4c(-c5ccc6ccccc6c5)nc5ncccn45)CC3)ccc2c1`, the GI50 in assay [1] turned out to be 79400 nM; with MDA-MB-231, 31600 nM; in the assay on HeLa, 12600 nM.
Regarding `Clc1ccc(-c2nc3ncccn3c2CN2CCN(Cc3c(-c4ccc(Cl)cc4Cl)nc4ncccn34)CC2)c(Cl)c1`, the GI50 in assay [1] is 27700 nM; with MDA-MB-231, 210 nM; with HeLa, 2720 nM.
Turning to `COc1cc(OC)n2c(CN3CCN(Cc4c(-c5ccccc5)nc5nc(OC)cc(OC)n45)CC3)c(-c3ccccc3)nc2n1`, the results for the GI50 (in assay [1]; in the assay with MDA-MB-231; with HeLa) were 510 nM, 120 nM and 9320 nM, respectively.
For `c1csc(-c2nc3ncccn3c2CN2CCN(Cc3c(-c4cccs4)nc4ncccn34)CC2)c1`, the GI50 in assay [1] turned out to be 3700 nM; with MDA-MB-231, 7100 nM; in the assay on HeLa it was 930 nM.
The corresponding values for `Cc1ccccc1-c1nc2ncccn2c1CN1CCN(Cc2c(-c3ccccc3C)nc3ncccn23)CC1` are 120 nM, under 10 nM and 480 nM.
As for `Brc1ccc(-c2nc3ncccn3c2CN2CCN(Cc3c(-c4ccc(Br)cc4)nc4ncccn34)CC2)cc1`, the values for the GI50 (in assay [1]; in the assay with MDA-MB-231; in the assay on HeLa) were 60 nM, 1000 nM and 890 nM, respectively.
With `COc1cccc2c1C(=O)c1c(O)c3c(c(O)c1C2=O)C[C@@](O)(C(=O)CO)C[C@@H]3O[C@H]1C[C@H](N)[C@H](O)[C@H](C)O1` [DOXORUBICIN], the GI50 with A549 is under 10 nM; in assay [1] it was 10 nM; with MDA-MB-231, 10 nM; with HeLa it was 31 nM.
